# KCNQ1 pot = potentiators or activators of KCNQ1 channel, primary screen, cell-based, thallium flux, high-throughput. B-score at 10 µM. hit rate 0.35% among 310,000. CHO-K1 KCNQ1, thallium flux FluxOR fluorescence; hits give high values. Potassium voltage-gated channel subfamily KQT member 1 (Homo sapiens), P51787;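 active = fluorescence ratio B-score, a plate-corrected score, at least three library SD, with initial intensity B-score within 5 SD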
#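 assay system = KCNQ1-transfected CHO-K1 cells | medium = assay buffer with matched DMSO | probe or stimulus = depolarizing K+/Tl+ stimulus, K2SO4 and Tl2SO4 each 12.5 mM in 5x stock | dosing = single dose | incubation = dye 90 min, compound 20 min, room temperature | detection = kinetic FluxOR fluorescence, 10 s baseline plus 110 s post-stimulus | evaluation = ratio B score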
# KCNQ1 inh = inhibitors of human KCNQ1 channel, primary screen, cell-based, thallium flux, high-throughput | Potassium voltage-gated channel subfamily KQT member 1 (Homo sapiens), P51787 | CHO-K1 KCNQ1, FluxOR thallium flux fluorescence; hits give high values | B-score at 10 µM | hit rate 1.3% among 310,000;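 active = compounds whose thallium flux B-score, printed positive for inhibition, exceeds three library SD while starting fluorescence stays within three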;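 note: channel opened by potassium depolarization with thallium stimulus after 20 min compound exposure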
# KCNK9 block = KCNK9 potassium channel inhibitors, primary screen, HEK293 cells, thallium flux; FluxOR thallium flux fluorescence; hits give low values; B-score at 10 µM; hit rate 1.2% among 310,000;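 active = ratio B-score over 3 SD below the library mean, with starting fluorescence within 5 SD of its mean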;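 note: negative B-score means less thallium flux so channel inhibition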
# Kir21 block = inhibitors of mouse Kir2.1 inward-rectifier potassium channel | AID 1672, 2009 | hit rate 0.85% among 310,000 | Inward rectifier potassium channel 2 (Mus musculus), P35561 | B-score at 10 µM | HEK293-Kir2.1, FluxOR thallium flux fluorescence; hits give low values;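 active = fluorescence ratio B-score at or below minus 3 SD of library scores, with starting-brightness B-score within 2 SD, cut at about -4.2 in these data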;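 note: channel flux triggered by added potassium and thallium sulfate stimulus; B-score of peak minus minimum fluorescence over baseline after thallium stimulus; more negative B-score means stronger Kir2.1 block with less thallium influx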
# hERG protect = hERG rescue from dofetilide block, primary screen, cell-based, CHO-hERG, FluxOR thallium flux, dofetilide IC70; hit rate 0.51% among 310,000; dofetilide IC70 present; AID 1511, 2009; activation (rescue from dofetilide block), less the hit threshold, % at 10 µM;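 active = activation above the mean of controls blocked by dofetilide plus 5 SD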;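 note: thallium influx through hERG after potassium depolarization seen as dye fluorescence rise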
# KCNK3 block = human KCNK3 channel inhibitors, primary screen, CHO cells, FluxOR thallium flux, B-score. Potassium channel subfamily K member 3 (Homo sapiens), O14649. FluxOR fluorescence; hits give low values. B-score at 10 µM. hit rate 0.84% among 340,000. AID 602410, 2012;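 active = B-score under library mean minus 4 SD, starting fluorescence ratio at most library mean plus 5 SD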;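 note: more negative B-score means stronger inhibition of thallium flux through KCNK3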
# KCNQ1 block val = KCNQ1 potassium channel inhibitors, confirmation, cell-based, Tl flux, duplicate. shares compounds with KCNQ1 inh. KCNQ1 cell line, FluxOR thallium flux fluorescence. inhibition, % at 10 µM. hit rate 93% among 1,600. AID 588353, 2011;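 active = primary screen active, with duplicate mean exceeding buffer control mean plus 3 SD of buffer wells, cut at about 28% in these data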
# CHO Tl flux = thallium flux effects in parental CHO cells, counter-screen for KCNQ1 inhibitor project, cell-based, Tl flux; shares compounds with KCNQ1 inh; parental CHO-K1, FluxOR thallium flux fluorescence ratio; hits give low values; zero means no signal rise above baseline; fluorescence ratio (Tl flux) at 10 µM; hit rate 21% among 1,600; AID 588366, 2011;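 active = mean of duplicate thallium-flux fluorescence ratios in parental host cells more than 5 SD below the buffer control mean, cut at about 0.38 in these data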;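 note: ratio is peak minus minimum fluorescence divided by baseline fluorescence; actives read low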
# KCNQ1 APC inh = KCNQ1 channel inhibitors, confirmation, orthogonal assay, cell-based, automated electrophysiology | hit rate 20% among 490 | calls only at 10 µM | shares compounds with KCNQ1 inh | KCNQ1-CHO cells, automated patch clamp current;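 active = KCNQ1 current drop exceeding 3 SD of negative control wells, seen in both duplicate runs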;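 note: steady state current during a 2 s step from -80 to +40 mV; negative values mean current inhibition and positive values mean potentiation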
# KCNQ2 inh = KCNQ2 channel inhibition, selectivity assay for KCNQ1 inhibitor project, cell-based; shares compounds with KCNQ1 inh; KCNQ2 cells, FluxOR thallium flux fluorescence; inhibition, % at 10 µM; hit rate 71% among 1,600; AID 651746, 2012;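 active = mean percent inhibition of the KCNQ2 thallium signal more than 5 SD above the buffer-only control wells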;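 note: KCNQ2 expressed in CHO cells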
# KCNQ1-KCNE1 inh = KCNQ1/KCNE1 channel inhibition, selectivity assay for KCNQ1 inhibitor project, CHO-K1 cells, thallium flux, FluxOR; shares compounds with KCNQ1 inh; FluxOR thallium flux fluorescence; inhibition, % at 10 µM; hit rate 77% among 1,600; AID 652147, 2013;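 active = mean percent inhibition of duplicate wells above the buffer-only control mean plus 3 SD of those controls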
# Target sequence (P51787 whole entry, looked up): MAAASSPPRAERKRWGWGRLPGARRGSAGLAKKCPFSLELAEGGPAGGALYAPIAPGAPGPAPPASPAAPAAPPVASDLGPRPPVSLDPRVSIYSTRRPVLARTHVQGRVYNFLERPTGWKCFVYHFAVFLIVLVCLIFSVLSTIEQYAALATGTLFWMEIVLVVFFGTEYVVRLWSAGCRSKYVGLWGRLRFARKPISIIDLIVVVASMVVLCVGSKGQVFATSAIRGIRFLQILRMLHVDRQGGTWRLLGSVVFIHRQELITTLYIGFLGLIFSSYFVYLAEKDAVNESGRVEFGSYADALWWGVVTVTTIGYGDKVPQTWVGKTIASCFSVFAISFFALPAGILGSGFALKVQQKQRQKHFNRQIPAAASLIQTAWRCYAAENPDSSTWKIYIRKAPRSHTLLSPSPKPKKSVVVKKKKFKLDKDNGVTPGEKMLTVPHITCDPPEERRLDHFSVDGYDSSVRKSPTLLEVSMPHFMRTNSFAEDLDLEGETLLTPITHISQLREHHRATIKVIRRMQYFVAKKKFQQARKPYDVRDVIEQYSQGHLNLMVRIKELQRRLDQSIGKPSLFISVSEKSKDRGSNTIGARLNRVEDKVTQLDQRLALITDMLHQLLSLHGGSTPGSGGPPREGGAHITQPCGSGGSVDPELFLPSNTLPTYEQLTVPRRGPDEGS
# Numbers stand for hits; n = inactive; x = no result given; + = active, no number. In the library only some 3.7% were active in any assay of this set; here they are far more common.
SMILES,KCNQ1 pot,KCNQ1 inh,KCNK9 block,Kir21 block,hERG protect,KCNK3 block,KCNQ1 block val,CHO Tl flux,KCNQ2 inh,KCNQ1-KCNE1 inh,others
Cn1c(=O)oc2cc(S(=O)(=O)CCC(=O)N3CCN(c4ccccc4F)CC3)ccc21,n,n,n,n,n,n,x,x,x,x,
Cc1c(C(=O)Nc2nnc(C(F)(F)F)s2)oc2ccccc12,n,7,n,n,n,n,69,n,n,n,
CCOC(=O)c1ccc(N2CCN(c3ccccc3F)CC2)c(NC(=O)Nc2ccccc2)c1,n,6,n,n,n,n,118,0.36,118%,138%,
CCOC(=O)c1ccc(NC(=O)c2cccc(S(=O)(=O)N3c4ccccc4CC3C)c2)s1 (stereo unspecified),n,7,n,n,n,n,89,n,n,110%,KCNQ1 APC inh=n
CC(NC(=O)c1cc(COc2ccc3ncccc3c2)on1)c1ccc(F)cc1 (stereo unspecified),n,10,n,n,n,n,108,n,92%,92%,KCNQ1 APC inh=+
Cc1ccccc1CSc1ccc(-c2ccc3c(c2)OCO3)nn1,n,7,n,n,n,n,132,0.36,106%,156%,
O=C(NC1CCN(C(=O)Nc2ccc(F)cc2)CC1)c1ccc(F)cc1,n,n,n,n,n,n,x,x,x,x,
Cc1ccc2nc3sc(C(=O)Nc4ccc(N5CCOCC5)cc4)c(N)c3cc2c1,n,n,n,n,n,x,x,x,x,x,
COc1ccc(-c2sc(Nc3ccccc3)n[n+]2-c2ccc(F)cc2)c(C)c1C,n,16,n,n,n,n,128.0,n,99.0%,134.5%,KCNQ1 APC inh=+
CCN(CC)CCNC(=O)c1[nH]c2ccc(OCc3ccccc3)cc2c1C,n,n,n,n,n,n,x,x,x,x,
Cc1nccc(-c2cccc(NC(=O)Nc3ccc(Cl)cc3)c2)n1,n,8,n,n,n,n,92,n,67%,72%,KCNQ1 APC inh=n
S=C(NCc1cccs1)Nc1cc(Cl)cc(Cl)c1,n,6,n,n,n,n,33.5,n,77.7%,n,
c1ccc(CCNc2ccnc3cc4ccccc4cc23)cc1,n,10,-7.3,-7.2,n,n,130,0.38,81%,118%,
C(=C\c1ccccc1)/CN1CCN(c2ncnc3c2oc2ccccc23)CC1,n,7,n,n,n,-13,150,0.31,135%,178%,
COc1ccc(C(c2c(O)ccc3ccccc23)N2CCOCC2)c(OC)c1 (stereo unspecified),n,7,n,n,n,n,113,0.35,108%,142%,
O=C(O)c1ccc(-c2nc(-c3ccccc3)c(-c3cccs3)[nH]2)cc1,n,n,n,n,n,n,x,x,x,x,
CC(C)C(=O)Nc1ccc(NC(=O)c2ccco2)cn1,n,n,n,n,n,n,x,x,x,x,
Cc1cc(C)cc(C(=O)Nc2ccc(NC(=O)c3cccs3)cc2)c1,n,n,n,n,n,n,x,x,x,x,
COc1ccc(C(C(=O)NC(C)(C)C)N(C(=O)CCC(=O)Nc2ccccn2)C2CCCCC2)cc1 (stereo unspecified),n,n,n,n,n,n,x,x,x,x,
O=C(c1cc(COc2ccc3ncccc3c2)on1)N1CCCCCC1,n,7,n,n,n,n,114,n,101%,n,KCNQ1 APC inh=n
O=C(c1ccco1)N1N=C(c2cccs2)CC1c1cc([N+](=O)[O-])ccc1O (stereo unspecified),n,n,n,n,n,n,x,x,x,x,
Cc1ccc(C)c(S(=O)(=O)NCc2ccc(C(=O)N3CCC(Cc4ccccc4)CC3)cc2)c1,n,7,n,n,n,n,77,n,92%,95%,
CCOc1ccccc1OCC(=O)OCC(=O)c1c(C)[nH]c2ccccc12,n,n,n,n,n,n,x,x,x,x,
CS(=O)(=O)N(CC(O)CON=C1c2ccccc2-c2ccccc21)c1ccc(F)cc1 (stereo unspecified),n,n,n,n,n,n,x,x,x,x,
CCOC(=O)Nc1ccc2c(c1)N(C(=O)CN1CCN(C)CC1)c1ccccc1S2,n,9,n,n,n,n,n,n,n,57%,
SMILES,KCNQ1 pot,KCNQ1 inh,KCNK9 block,Kir21 block,hERG protect,KCNK3 block,KCNQ1 block val,CHO Tl flux,KCNQ2 inh,KCNQ1-KCNE1 inh,others
S=C(Nc1cccc(Cl)c1)NC1CCCCC1,n,8,n,n,n,n,50,n,60%,62%,
CN1C(=O)[C@@H]2C[C@@]3([C@@]45C[C@H]6C(=O)N(C)[C@@H](Cc7ccccc7)C(=O)N6[C@@H]4Nc4ccccc45)c4ccccc4N[C@H]3N2C(=O)[C@@H]1Cc1ccccc1,n,n,n,n,n,n,x,x,x,x,
Cn1cc([N+](=O)[O-])c(C(=O)Nc2cc(Oc3ccccc3)cc([N+](=O)[O-])c2)n1,n,n,n,n,n,n,x,x,x,x,
Nc1ccc(Oc2ccc3nc(-c4ccccc4)c(-c4ccccc4)nc3c2)cc1,n,n,n,n,n,n,x,x,x,x,
CCCN1C(=O)/C(=C/c2ccco2)SC1=Nc1ccc(OC)cc1,n,n,n,n,n,n,x,x,x,x,
O=C(Nc1ccc(Br)cn1)c1cccc2ccccc12,n,n,n,n,n,n,x,x,x,x,
Cc1ccc(S(=O)(=O)N2CCC(N3CCC(C)CC3)CC2)cc1,n,n,n,n,n,n,x,x,x,x,
Cc1ccc(CN(C)CC(=O)Nc2ccc3c(c2)CCC3)cc1,n,6,n,n,n,n,83.0,n,86.3%,89.5%,
O=C(NC(=S)Nc1ccccc1N1CCN(C(=O)c2ccccc2)CC1)c1ccccc1F,n,10,n,n,n,n,84,n,110%,112%,
OC(COc1ccccc1)CN1CCC(Cc2ccccc2)CC1 (stereo unspecified),n,n,n,n,n,n,x,x,x,x,

# High-throughput results as filed in PubChem BioAssay.
